The target in test [1] is T1, Stromelysin-1 (Homo sapiens, UniProt P08254). The experiment in a line: (§1) Inhibition of recombinant stromelysin catalytic domain (SCD). The method, boiled down: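 E. coli-expressed human stromelysin catalytic domain (Phe-100 to Pro-273), expressed without propeptide so needing no activation, at 100 nM (10 nM for the hydroxamate peptide). A405 read over 3 min at room temperature.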

Test [2] addresses T1, Stromelysin-1. The experiment in a line: In vitro inhibition of recombinant stromelysin catalytic domain.
In test [3] the target is T1, Stromelysin-1. Put plainly: Inhibition of full length stromelysin isolated from cultured human cells (FLS).
In test [4] the target is T1, Stromelysin-1. The experiment in a line: Inhibition of full length stromelysin isolated from cultured human cells (FLS).
The target in test [5] is T1, Stromelysin-1. The test is described as §1. This is another data set of the same source.

pIC50, pKi: −log10 of the molar value.

T1 sequence (P08254 whole entry, the tested form may be a part): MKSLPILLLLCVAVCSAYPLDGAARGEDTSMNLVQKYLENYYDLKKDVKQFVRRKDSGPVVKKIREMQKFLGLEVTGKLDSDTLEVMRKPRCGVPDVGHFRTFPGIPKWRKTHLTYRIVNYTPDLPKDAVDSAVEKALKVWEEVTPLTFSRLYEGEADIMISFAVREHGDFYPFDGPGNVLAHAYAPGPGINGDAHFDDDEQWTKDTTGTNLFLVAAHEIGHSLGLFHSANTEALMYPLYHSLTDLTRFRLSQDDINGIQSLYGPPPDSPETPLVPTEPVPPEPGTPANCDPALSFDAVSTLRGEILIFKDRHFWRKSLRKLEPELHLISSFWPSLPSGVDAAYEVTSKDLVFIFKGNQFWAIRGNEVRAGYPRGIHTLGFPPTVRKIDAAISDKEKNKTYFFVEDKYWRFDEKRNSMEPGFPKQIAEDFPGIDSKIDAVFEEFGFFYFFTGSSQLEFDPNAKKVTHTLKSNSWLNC

For the compound `O=C(N[C@@H](Cc1c[nH]c2ccccc12)C(=O)O)c1ccccc1`, the negative logarithm of the IC50 (pIC50) in test [1] was above 3.30.

Turning to `CC(=O)N[C@H](Cc1c[nH]c2ccccc12)C(=O)O`, the pIC50 in test [1] was above 3.30.

Take `CC(=O)N[C@H](Cc1ccc(O)cc1)C(=O)O`: in test [2], the negative logarithm of the IC50 (pIC50) was below 3.30.

Take `O=C(N[C@@H](Cc1ccc(O)cc1)C(=O)O)OCc1ccccc1`: the pIC50 was 4.66 in test [3] and 4.62 in test [2]. For the same compound, the pKi in test [4] was 4.74; in test [5], 4.70.

`O=C(N[C@@H](Cc1c[nH]c2ccccc12)C(=O)O)OCC1c2ccccc2-c2ccccc21`: the negative-log IC50 (pIC50) in test [2] was 3.30.

For `CC(C)(C)OC(=O)N[C@H](Cc1ccc(O)cc1)C(=O)O`, the pIC50 in test [2] was below 3.30.

`O=C(N[C@@H](Cc1c[nH]c2ccccc12)C(=O)ON1C(=O)CCC1=O)OCc1ccccc1`: in test [5], the negative-log Ki (pKi) was 4.96. Besides, in test [2], the negative-log IC50 (pIC50) was 4.89.

For `O=C(N[C@H](Cc1c[nH]c2ccccc12)C(=O)O)OCC1c2ccccc2-c2ccccc21`, in test [1], the pIC50 was above 3.30.

Regarding `O=C(N[C@H](Cc1ccc(O)cc1)C(=O)O)OCc1ccccc1`, the pIC50 in test [3] was 3.35; in test [2] it was 3.36. Further, the pKi is 3.42 in test [4] and 3.45 in test [5].

As to `O=C(/C=C/c1ccco1)N[C@@H](Cc1c[nH]c2ccccc12)C(=O)O`, the pKi in test [5] was 3.92. In addition, in test [2], the negative logarithm of the IC50 (pIC50) was 3.84.

As to `CC(C)(C)OC(=O)N[C@@H](Cc1cn(C=O)c2ccccc12)C(=O)O`, in test [5], the pKi was 4.55. Further, the pIC50 in test [2] was 4.47.

With `NC(=O)[C@H](Cc1c[nH]c2ccccc12)NC(=O)OCc1ccccc1`, the negative-log IC50 (pIC50) in test [1] was above 3.30.

Regarding `O=C(N[C@H](Cc1ccccc1)C(=O)O)OCc1ccccc1`, the pIC50 in test [3] and in test [2] was below 3.30 in each case.

Regarding `Cc1cc(C)c(S(=O)(=O)n2cc(C[C@H](NC(=O)OC(C)(C)C)C(=O)O)c3ccccc32)c(C)c1`, in test [5], the negative-log Ki (pKi) is 4.28. In addition, in test [2], the pIC50 is 4.20.

With `NNC(=O)[C@H](Cc1ccc(O)cc1)NC(=O)OCc1ccccc1`, in test [2], the negative logarithm of the IC50 (pIC50) is below 3.30.

For the compound `CC(C)(C)OC(=O)N[C@@H](Cc1c[nH]c2ccccc12)C(=O)ON1C(=O)CCC1=O`, the pKi in test [5] was 4.08. Also, in test [2], the pIC50 was 3.99.

`CC(C)(C)OC(=O)N[C@@H](Cc1ccc(O)cc1)C(=O)O`: the pIC50 in test [1] was above 3.30.

`CC(C)(C)OC(=O)N[C@H](Cc1c[nH]c2ccccc12)C(=O)O`: the pIC50 in test [1] was above 3.30.

On to `CC(C)(C)OC(=O)N[C@@H](Cc1c[nH]c2ccccc12)C(=O)O`, for which the pKi in test [5] was 5.10. In addition, the pIC50 in test [2] is 5.00.

For the compound `NC(=O)[C@H](Cc1ccc(O)cc1)NC(=O)OCc1ccccc1`, the pIC50 in test [2] is below 3.30.

As to `O=C(N[C@@H](Cc1ccccc1)C(=O)O)OCc1ccccc1`, the negative logarithm of the IC50 (pIC50) in test [3] was 4.00; in test [2] it was 4.40. Besides, the negative logarithm of the Ki (pKi) in test [4] was 4.08; in test [5], 4.48.

Consider `CC(=O)N[C@@H](Cc1ccc(O)cc1)C(=O)O` [ACETYL TYROSINE], for which, in test [2], the negative-log IC50 (pIC50) was below 3.30.

Turning to `CC(=O)N[C@@H](Cc1c[nH]c2ccccc12)C(=O)O` [ACETYLTRYPTOPHAN], the negative logarithm of the IC50 (pIC50) in test [1] is above 3.30.

`N[C@H](Cc1c[nH]c2ccccc12)C(=O)O` [D-TRYPTOPHAN]: in test [2], the negative logarithm of the IC50 (pIC50) was below 3.30.

As for `N[C@@H](Cc1c[nH]c2ccccc12)C(=O)O` [TRYPTOPHAN], in test [2], the negative-log IC50 (pIC50) was below 3.30.

For the origin of these results see ChEMBL document CHEMBL1127495, “A recombinant human stromelysin catalytic domain identifying tryptophan derivatives as human stromelysin inhibitors” (J Med Chem, 1994).
